Converted amounts (≈) assume the structure as drawn.
Legend:
Assay type in all cases: functional
[1] = test system: Streptococcus pneumoniae; assay: Antimicrobial activity against Streptococcus pneumoniae ATCC 49619
Method in brief: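 MICs determined by broth microdilution as recommended by CLSI. Agents tested included tetracycline, doxycycline, penicillin G, erythromycin and chloramphenicol. Tigecycline results were interpreted against FDA breakpoints.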

[2] = test system: Streptococcus pneumoniae; assay: Antimicrobial susceptibility of tetracycline-resistant Streptococcus pneumoniae from respiratory tract disease patient assessed as percent resistant isolates
Method in brief: (§1)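 MICs determined for all tetracycline-resistant isolates by broth microdilution per CLSI recommendations. Agents tested included tetracycline, doxycycline, penicillin G, erythromycin and chloramphenicol. FDA breakpoints were applied to categorize tigecycline results.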

[3] = test system: Streptococcus pneumoniae; assay: Antimicrobial susceptibility of tetracycline-resistant Streptococcus pneumoniae from respiratory tract disease patient assessed as percent susceptible isolates; method in brief: as §1

| SMILES | MIC50 [1] [µg/mL] | MIC90 [1] [µg/mL] | Activity [2] [%] | Activity [3] [%] |
| --- | --- | --- | --- | --- |
| CO/N=C(\C(=O)N[C@@H]1C(=O)N2C(C(=O)O)=C(COC(C)=O)CS[C@H]12)c1csc(N)n1 [CEFOTAXIME] | 0.015 (≈ 0.0329 µM) | 1 (≈ 2.2 µM) | 2.1 | 93.8 |
| O=C(N[C@H](CO)[C@H](O)c1ccc([N+](=O)[O-])cc1)C(Cl)Cl [CHLORAMPHENICOL] | 4 (≈ 12.4 µM) | 16 (≈ 49.5 µM) | 39.2 | 70.7 |
| CCC[C@@H]1C[C@@H](C(=O)N[C@@H]([C@H]2O[C@H](SC)[C@H](O)[C@@H](O)[C@H]2O)[C@H](C)Cl)N(C)C1 [CLINDAMYCIN] | ≤ 0.03 | > 4 | 23.1 | 76.9 |
| C[C@H]1c2cccc(O)c2C(=O)C2=C(O)[C@]3(O)C(=O)C(C(N)=O)=C(O)[C@@H](N(C)C)[C@@H]3[C@@H](O)[C@@H]21.O [DOXYCYCLINE] | 4 | 8 | 25.2 | 19.9 |
| CC[C@H]1OC(=O)[C@H](C)[C@@H](O[C@H]2C[C@@](C)(OC)[C@@H](O)[C@H](C)O2)[C@H](C)[C@@H](O[C@@H]2O[C@H](C)C[C@H](N(C)C)[C@H]2O)[C@](C)(O)C[C@@H](C)C(=O)[C@H](C)[C@@H](O)[C@]1(C)O [ERYTHROMYCIN] | ≤ 0.25 | > 16 | 26.4 | 72.4 |
| C[C@H]1COc2c(N3CCN(C)CC3)c(F)cc3c(=O)c(C(=O)O)cn1c23.C[C@H]1COc2c(N3CCN(C)CC3)c(F)cc3c(=O)c(C(=O)O)cn1c23.O [LEVOFLOXACIN] | 1 | 1 | 0.4 | 98.8 |
| CC(=O)NC[C@H]1CN(c2ccc(N3CCOCC3)c(F)c2)C(=O)O1 [LINEZOLID] | 1 (≈ 2.96 µM) | 1 (≈ 2.96 µM) |  | 100 |
| C[C@@H](O)[C@H]1C(=O)N2C(C(=O)O)=C(S[C@@H]3CN[C@H](C(=O)N(C)C)C3)[C@H](C)[C@H]12 [MEROPENEM] | ≤ 0.015 | 0.5 (≈ 1.3 µM) | 0.4 | 86.8 |
| CN(C)c1ccc(O)c2c1C[C@H]1C[C@H]3[C@H](N(C)C)C(O)=C(C(N)=O)C(=O)[C@@]3(O)C(O)=C1C2=O [MINOCYCLINE] | 4 (≈ 8.74 µM) | 8 (≈ 17.5 µM) | 38.8 | 24.4 |
| CC1(C)S[C@@H]2[C@H](NC(=O)Cc3ccccc3)C(=O)N2[C@H]1C(=O)O [PENICILLIN G] | 0.015 (≈ 0.0449 µM) | 2 (≈ 5.98 µM) | 14.9 | 74 |
| CO[C@H]1/C=C/O[C@@]2(C)Oc3c(C)c(O)c4c(O)c(c(/C=N/N5CCN(C)CC5)c(O)c4c3C2=O)NC(=O)/C(C)=C\C=C\[C@H](C)[C@H](O)[C@@H](C)[C@@H](O)[C@@H](C)[C@H](OC(C)=O)[C@@H]1C [RIFAMPIN] | ≤ 0.03 | ≤ 0.03 | 0.8 | 98.8 |
| CC[C@H]1OC(=O)[C@H](C)C(=O)[C@H](C)[C@@H](O[C@@H]2O[C@H](C)C[C@H](N(C)C)[C@H]2O)[C@](C)(OC)C[C@@H](C)C(=O)[C@H](C)[C@H]2N(CCCCn3cnc(-c4cccnc4)c3)C(=O)O[C@]12C [TELITHROMYCIN] | ≤ 0.015 | ≤ 0.015 | 0.4 | 98.8 |
| CN(C)[C@@H]1C(O)=C(C(N)=O)C(=O)[C@@]2(O)C(O)=C3C(=O)c4c(O)cccc4[C@@](C)(O)[C@H]3C[C@@H]12 [TETRACYCLINE] | 32 (≈ 72 µM) | 64 (≈ 144 µM) | 100 |  |
| CN(C)c1cc(NC(=O)CNC(C)(C)C)c(O)c2c1C[C@H]1C[C@H]3[C@H](N(C)C)C(O)=C(C(N)=O)C(=O)[C@@]3(O)C(O)=C1C2=O [TIGECYCLINE] | 0.015 (≈ 0.0256 µM) | 0.03 (≈ 0.0512 µM) |  | 100 |
| COc1cc(Cc2cnc(N)nc2N)cc(OC)c1OC [TRIMETHOPRIM] | 2 (≈ 6.89 µM) | 8 (≈ 27.6 µM) | 38.4 | 30.2 |
| CN[C@H](CC(C)C)C(=O)N[C@H]1C(=O)N[C@@H](CC(N)=O)C(=O)N[C@H]2C(=O)N[C@H]3C(=O)N[C@H](C(=O)N[C@H](C(=O)O)c4cc(O)cc(O)c4-c4cc3ccc4O)[C@H](O)c3ccc(c(Cl)c3)Oc3cc2cc(c3O[C@@H]2O[C@H](CO)[C@@H](O)[C@H](O)[C@H]2O[C@H]2C[C@](C)(N)[C@H](O)[C@H](C)O2)Oc2ccc(cc2Cl)[C@H]1O [VANCOMYCIN] | 0.25 (≈ 0.173 µM) | 0.5 (≈ 0.345 µM) |  | 100 |
